In data set [1] the target is T1, RNA-directed RNA polymerase (Hepacivirus hominis, UniProt O39930). Nature of the data set: Inhibitory activity against by hepatitis C virus NS5B polymerase. Put shortly:
(§1)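 Purified ΔC55 NS5B polymerase assayed with heterogenic template RNA. IC50 values come from a single experiment or are arithmetic means of multiple experiments, as footnoted; some were measured in duplicate.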

Data set [2] concerns Huh-7. Description: Effective concentration required to inhibit replication of subgenomic HCV RNA in HUH-7 cells. The class given is functional, cell-based. Particulars: Homo sapiens. Put shortly: (§2)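 Subgenomic HCV replicon in HUH-7 cells, run in medium with 10% fetal calf serum (a modification of Bartenschlager's method). EC50 was determined only for compounds giving >50% inhibition in an initial screen at a fixed 5 μM. Values are the arithmetic mean ± half-range or standard error of at least two independent determinations, or from a single experiment where noted.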

A short description of data set [3]: Plasma half life following 0.5 mg/kg iv administration in dog.
The nature of data set [4]: Oral bioavailability in rat (dose 3 mg/kg). The class given is ADME, organism-based. Particulars: in vivo. The method, boiled down:
(§3)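 Sprague-Dawley rats and male beagle dogs, dosed as trifluoroacetate salts (mg/kg; n = 3, some n = 2). Rat vehicle: iv 20% DMSO/[…] with po PEG-400, or iv 20% DMSO/80% saline with po 50% PEG-400/50% H2O. Dog vehicle: iv 20% DMSO/40% PEG-400/40% H2O, po PEG-400. Plasma levels measured by HPLC–MS/MS; noncompartmental analysis; terminal half-life from iv.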

Data set [5] can be described thus: Plasma half life following 3 mg/kg iv administration in rat. The class given is ADME, organism-based. Details: dose 3 mg/kg, route intravenous. Put shortly:
as §3

Data set [6] can be described thus: Plasma clearance in dog. The class given is ADME, organism-based, Canis lupus familiaris. Particulars: read-out: Clp. Put shortly:
as §3

Data set [7] addresses T2, pregnane X receptor (PXR, NR1I2) (Homo sapiens, UniProt O75469).
T2 sequence (O75469 whole entry): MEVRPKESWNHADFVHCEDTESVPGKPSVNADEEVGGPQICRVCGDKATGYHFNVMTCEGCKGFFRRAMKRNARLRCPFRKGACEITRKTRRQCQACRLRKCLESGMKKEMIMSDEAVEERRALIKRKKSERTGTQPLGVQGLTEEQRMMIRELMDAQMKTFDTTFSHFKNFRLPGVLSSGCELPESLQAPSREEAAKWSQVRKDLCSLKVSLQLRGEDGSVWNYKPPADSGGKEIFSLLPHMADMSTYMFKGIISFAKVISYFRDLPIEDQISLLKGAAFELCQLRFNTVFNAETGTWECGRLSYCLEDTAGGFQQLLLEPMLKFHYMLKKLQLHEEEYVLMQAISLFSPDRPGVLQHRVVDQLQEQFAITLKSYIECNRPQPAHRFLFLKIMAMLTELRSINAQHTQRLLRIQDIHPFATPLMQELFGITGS
Nature of the data set: Inhibition of pregnane X receptor mediated activation of alkaline phosphatase reporter gene at 10 uM. The class given is functional. The method, boiled down: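 HepG2 cells were cotransfected with a human PXR expression vector and a secreted alkaline phosphatase (SEAP) reporter driven by a synthetic PXR-responsive element. Cells were incubated 48 h with or without test compound, and SEAP activity was read with a commercial detection kit.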

Data set [8] in a line: Plasma clearance in rat. The class given is ADME, organism-based. The following applies: read-out: Clp. Put shortly:
as §3

Data set [9] can be described thus: Oral bioavailability in dog at a dose of 2 mg/kg. The class given is ADME, organism-based, Canis lupus familiaris. Particulars: in vivo. The method, boiled down: as §3
Data set [10] is described as follows: Plasma clearance after intravenous administration of 1 mg/kg in dog. The arrangement: dose 1 mg/kg, route intravenous. The following applies: read-out: Clp. The class given is ADME, organism-based, Canis lupus familiaris. Put shortly:
as §3

The subject of data set [11] is Huh-7. Description: Effective concentration required to inhibit replication of subgenomic HCV RNA in HUH-7 cells in the presence of 50% normal human serum. The class given is functional, cell-based. Put shortly: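 Subgenomic HCV replicon in HUH-7 cells run under high-serum conditions with 50% normal human serum in place of 10% fetal calf serum. EC50 values are the arithmetic mean ± half-range or standard error of at least two independent determinations.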

Data set [12] addresses T1, RNA-directed RNA polymerase. Nature of the data set: Inhibitory activity against hepatitis C virus NS5B polymerase enzyme; Range=6-9 nM. Put shortly: as §1
Data set [13] concerns Huh-7. Description: Effective concentration required to inhibit replication of subgenomic HCV RNA in HUH-7 cells in the presence of 10% fetal calf serum. The class given is functional, cell-based. The following applies: Homo sapiens. Put shortly:
as §2

The nature of data set [14]: Plasma half life following 1 mg/kg iv administration in dog. The arrangement: dose 1 mg/kg, route intravenous. The class given is ADME, organism-based, Canis lupus familiaris. Put shortly: as §3
A short description of data set [15]: Plasma clearance in dod. The class given is ADME, organism-based, Canis lupus familiaris. The following applies: dog, read-out: Clp. Put shortly:
as §3

The values below come from ChEMBL document CHEMBL1140313, “Potent inhibitors of subgenomic hepatitis C virus RNA replication through optimization of indole-N-acetamide allosteric inhibitors of the viral NS5B polymerase” (J Med Chem, 2005).

A word on the IC50: it is the concentration that gives 50% inhibition. A word on the EC50: it is the midpoint of the concentration-response curve. In general, half-life refers to the time in which the quantity being followed falls by half. In general, bioavailability refers to dose-corrected exposure relative to a reference, in per cent. A higher bioavailability goes with much systemic uptake. The inhibition is the drop in the measured response relative to a control, in per cent.

T1 sequence (O39930 whole entry): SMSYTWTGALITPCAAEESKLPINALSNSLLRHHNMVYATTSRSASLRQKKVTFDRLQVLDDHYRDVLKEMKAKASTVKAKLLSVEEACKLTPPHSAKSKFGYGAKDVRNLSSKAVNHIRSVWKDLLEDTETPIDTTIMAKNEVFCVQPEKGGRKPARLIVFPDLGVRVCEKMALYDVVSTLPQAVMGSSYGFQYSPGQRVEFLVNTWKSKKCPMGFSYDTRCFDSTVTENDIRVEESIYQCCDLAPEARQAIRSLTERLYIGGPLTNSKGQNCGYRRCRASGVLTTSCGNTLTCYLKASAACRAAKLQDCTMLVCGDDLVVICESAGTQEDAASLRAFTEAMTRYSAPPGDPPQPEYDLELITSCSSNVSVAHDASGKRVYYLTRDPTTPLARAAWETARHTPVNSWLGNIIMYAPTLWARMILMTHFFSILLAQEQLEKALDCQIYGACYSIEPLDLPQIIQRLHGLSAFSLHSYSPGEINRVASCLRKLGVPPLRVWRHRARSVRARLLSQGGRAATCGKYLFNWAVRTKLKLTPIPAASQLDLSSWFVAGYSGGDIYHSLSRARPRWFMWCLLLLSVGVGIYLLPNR

On to `CN1CCCC(CN(C)C(=O)Cn2c(-c3ccccc3)c(C3CCCCC3)c3ccc(C(=O)O)cc32)C1` (configuration not stated), for which the IC50 in [1] turned out to be 0.018 µM. The molecule further displayed an EC50 in data set [2] of 0.3 µM. Also, the figures for the half-life in data set [3] and in data set [5] were 1.2 h and 1.5 h, respectively. Also, the bioavailability in data set [4] was determined as 1.9%; in [9] it was 28%. Besides, the figures for the clearance in [6] and in [8] were 22 mL/min/kg and 51 mL/min/kg, respectively. Further, at 10 µM the inhibition in [7] was 10%.
On to `CCN(CC)C1CCN(C(=O)Cn2c(-c3ccc(Cl)cc3)c(C3CCCCC3)c3ccc(C(=O)O)cc32)CC1`, for which the clearance in [10] is 9 mL/min/kg; in data set [15] it was 9 mL/min/kg; in data set [8], 44 mL/min/kg. Further, the EC50 was found to be 0.454 µM in data set [11] and 0.127 µM in [13]. Besides, the IC50 in data set [12] was determined as 0.009 µM. For the same molecule, the bioavailability worked out at 10% in data set [4] and 51% in data set [9]. The half-life in data set [5] was 3.1 h; in data set [14] it was 5 h.
Take `CCN(CC)CC1CN(C(=O)Cn2c(-c3ccc(OC)cc3)c(C3CCCCC3)c3ccc(C(=O)O)cc32)CCO1` (configuration not stated): the figures for the EC50 in data set [11] and in data set [13] were 0.376 µM and 0.152 µM, respectively. In [12], this molecule displayed an IC50 of 0.009 µM.
